ChEMBL document CHEMBL3272149, “Synthesis and antibacterial activity of some derivatives of tolypomycinone. Relationship between structure and activity in ansamycins” (J Med Chem, 1977)
In brackets after ≈: the same amount, converted by molar mass.

What was measured:
Assay type in all cases: functional
Staphylococcus aureus = experiment: Antibacterial activity against Staphylococcus aureus 209 P(FDA) assessed as inhibition of visible growth after 24 hrs by serial dilution method
Klebsiella pneumoniae = experiment: Antibacterial activity against Klebsiella pneumoniae Ottaviani assessed as inhibition of visible growth after 24 hrs by serial dilution method
Escherichia coli = experiment: Antibacterial activity against Escherichia coli MC/35 assessed as inhibition of visible growth after 24 hrs by serial dilution method; conditions: MC/35, 24 h
[1] = system: Salmonella enterica subsp. enterica serovar Paratyphi B; experiment: Antibacterial activity against Salmonella paratyphi B 0248 K assessed as inhibition of visible growth after 24 hrs by serial dilution method
In short: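 Broth tube serial dilution in Brain Heart Infusion medium; inoculum 10^6 cells/mL; incubation 24 h at 35 °C; MIC taken as the lowest antibiotic concentration that prevented visible growth.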

Structure (SMILES)	MIC (Staphylococcus aureus)	MIC (Klebsiella pneumoniae)	MIC (Escherichia coli)	MIC [1]
CO[C@H]1/C=C/O[C@@]2(C)Oc3c(C)c(O)c4c(c3C2=O)C(=O)C(NCc2cccnc2)=C(NC(=O)/C(C)=C\C(=O)[C@@H]2C[C@@H]2[C@H](O)[C@@H](C)[C@@H](O)[C@@H](C)[C@H](OC(C)=O)[C@@H]1C)C4=O	< 0.005 µg/mL	25 µg/mL (≈ 30.6 µM)	6 µg/mL (≈ 7.35 µM)	12 µg/mL (≈ 14.7 µM)
CO[C@H]1/C=C/O[C@@]2(C)Oc3c(C)c(O)c4c(c3C2=O)C(=O)C(NCC2CCCO2)=C(NC(=O)/C(C)=C\C(=O)[C@@H]2C[C@@H]2[C@H](O)[C@@H](C)[C@@H](O)[C@@H](C)[C@H](OC(C)=O)[C@@H]1C)C4=O (stereo not given in full)	0.005 µg/mL (≈ 0.00618 µM)	25 µg/mL (≈ 30.9 µM)	6 µg/mL (≈ 7.42 µM)	12 µg/mL (≈ 14.8 µM)
CO[C@H]1/C=C/O[C@@]2(C)Oc3c(C)c(O)c4c(c3C2=O)C(=O)C(NCCCN2CCN(C)CC2)=C(NC(=O)/C(C)=C\C(=O)[C@@H]2C[C@@H]2[C@H](O)[C@@H](C)[C@@H](O)[C@@H](C)[C@H](OC(C)=O)[C@@H]1C)C4=O	0.025 µg/mL (≈ 0.0289 µM)	25 µg/mL (≈ 28.9 µM)	12 µg/mL (≈ 13.9 µM)	3 µg/mL (≈ 3.47 µM)
CO[C@H]1/C=C/O[C@@]2(C)Oc3c(C)c(O)c4c(c3C2=O)C(=O)C(NCCN(C)C)=C(NC(=O)/C(C)=C\C(=O)[C@@H]2C[C@@H]2[C@H](O)[C@@H](C)[C@@H](O)[C@@H](C)[C@H](OC(C)=O)[C@@H]1C)C4=O	< 0.005 µg/mL	25 µg/mL (≈ 31.4 µM)	6 µg/mL (≈ 7.54 µM)	12 µg/mL (≈ 15.1 µM)
CO[C@H]1/C=C/O[C@@]2(C)Oc3c(C)c(O)c4c(c3C2=O)C(=O)C(NCCc2ccc(O)cc2)=C(NC(=O)/C(C)=C\C(=O)[C@@H]2C[C@@H]2[C@H](O)[C@@H](C)[C@@H](O)[C@@H](C)[C@H](OC(C)=O)[C@@H]1C)C4=O	< 0.005 µg/mL	> 100 µg/mL	> 100 µg/mL	> 50 µg/mL
CNC1=C2NC(=O)/C(C)=C\C(=O)[C@@H]3C[C@@H]3[C@H](O)[C@@H](C)[C@@H](O)[C@@H](C)[C@H](OC(C)=O)[C@H](C)[C@@H](OC)/C=C/O[C@@]3(C)Oc4c(C)c(O)c(c(c4C3=O)C1=O)C2=O	0.005 µg/mL (≈ 0.00677 µM)	25 µg/mL (≈ 33.8 µM)	50 µg/mL (≈ 67.7 µM)	12 µg/mL (≈ 16.2 µM)
CO[C@H]1/C=C/O[C@@]2(C)Oc3c(C)c(O)c4c(O)c(c(/C=N/N5CCN(C)CC5)c(O)c4c3C2=O)NC(=O)/C(C)=C\C=C\[C@H](C)[C@H](O)[C@@H](C)[C@@H](O)[C@@H](C)[C@H](OC(C)=O)[C@@H]1C [RIFAMPIN]	0.025 µg/mL (≈ 0.0304 µM)	25 µg/mL (≈ 30.4 µM)	6 µg/mL (≈ 7.29 µM)	12 µg/mL (≈ 14.6 µM)
CO[C@H]1/C=C/O[C@@]2(C)Oc3c(C)c(O)c4c(c3C2=O)C(=O)C(NCCN2CCN(C)CC2)=C(NC(=O)/C(C)=C\C(=O)[C@@H]2C[C@@H]2[C@H](O)[C@@H](C)[C@@H](O)[C@@H](C)[C@H](OC(C)=O)[C@@H]1C)C4=O	0.025 µg/mL (≈ 0.0294 µM)	12 µg/mL (≈ 14.1 µM)	25 µg/mL (≈ 29.4 µM)	6 µg/mL (≈ 7.05 µM)
CO[C@H]1/C=C/O[C@@]2(C)Oc3c(C)c(O)c4c(c3C2=O)C(=O)C(NCc2ccc(N(C)C)cc2)=C(NC(=O)/C(C)=C\C(=O)[C@@H]2C[C@@H]2[C@H](O)[C@@H](C)[C@@H](O)[C@@H](C)[C@H](OC(C)=O)[C@@H]1C)C4=O	< 0.005 µg/mL	12 µg/mL (≈ 14 µM)	23 µg/mL (≈ 26.8 µM)	12 µg/mL (≈ 14 µM)
CNC1=C2NC(=O)C(C)(NC)CC(=O)[C@@H]3C[C@@H]3[C@H](O)[C@@H](C)[C@@H](O)[C@@H](C)[C@H](OC(C)=O)[C@H](C)[C@@H](OC)/C=C/O[C@@]3(C)Oc4c(C)c(O)c(c(c4C3=O)C1=O)C2=O (stereo not given in full)	0.005 µg/mL (≈ 0.00649 µM)	> 100 µg/mL	> 100 µg/mL	50 µg/mL (≈ 64.9 µM)
